Compound activity as filed in PubChem.
STAT1 activator – STAT1 signaling activators, primary screen, cell-based, HTS, luciferase reporter | NIH 3T3 STAT1-luciferase reporter, IFN-gamma, luminescence; 100% = IFN-gamma alone, no compound | activation (% of control), % at 5.5 µM | 200,000 compounds, 2.6% hits | AID 932, 2007;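 active means activation above the screen-wide mean activation plus 3 SD, cut at about 130% in these data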;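 further: raw ratio to IFN-gamma control signal so 100% means no change and 0% no light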
AHR activator – AHR activators, primary screen, cell-based, luminescence, luciferase reporter, human. Aryl hydrocarbon receptor (Homo sapiens), P35869. AHR-responsive luciferase reporter cells. activation, % at 5 µM. 320,000 compounds, 2.5% hits; in the data active means activation above about 47%;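 further: 0% = vehicle wells and 100% = reference agonist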
PERK inhibitor – block of dimerizer-induced PERK translation repression, primary screen, PERK inhibitor project, CHO PERK-DD cells, SEAP luminescence, HTS; Eukaryotic translation initiation factor 2-alpha kinase 3 (Homo sapiens), Q9NZJ5; CHO PERK-DD fusion, SEAP luminescence translation reporter; inhibition, % at 5.6 µM; 220,000 compounds, 0.17% hits;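 active means inhibition above the mean inhibition of all tested compounds plus 3 SD, set separately per screening campaign, cut at about 2.9% in these data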;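 further: PERK kinase domain activated by AP20187 dimerizer at 100 nM; 0% = DMSO with dimerizer and 100% = rapamycin at 8.4 µM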
MDM2 E3 inh – MDM2-luciferase reporter signal enhancers, primary screen, MDM2 E3 ligase inhibitor project, cell-based, luminescence, 1536-well; E3 ubiquitin-protein ligase Mdm2 (Homo sapiens), Q00987; cell-based MDM2 ubiquitination luciferase reporter, 2 h; 0 = plate control, 100 = twice control, blank-subtracted; signal enhancement, % at 5 µM; 210,000 compounds, 0.11% hits;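 active means signal enhancement of 30% or more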;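 further: luminescence tracks abundance of the self-degrading MDM2-luciferase fusion protein; higher signal means inhibition of MDM2 E3 ligase activity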
Target sequence (Q00987 whole entry, looked up, the tested form may be a part): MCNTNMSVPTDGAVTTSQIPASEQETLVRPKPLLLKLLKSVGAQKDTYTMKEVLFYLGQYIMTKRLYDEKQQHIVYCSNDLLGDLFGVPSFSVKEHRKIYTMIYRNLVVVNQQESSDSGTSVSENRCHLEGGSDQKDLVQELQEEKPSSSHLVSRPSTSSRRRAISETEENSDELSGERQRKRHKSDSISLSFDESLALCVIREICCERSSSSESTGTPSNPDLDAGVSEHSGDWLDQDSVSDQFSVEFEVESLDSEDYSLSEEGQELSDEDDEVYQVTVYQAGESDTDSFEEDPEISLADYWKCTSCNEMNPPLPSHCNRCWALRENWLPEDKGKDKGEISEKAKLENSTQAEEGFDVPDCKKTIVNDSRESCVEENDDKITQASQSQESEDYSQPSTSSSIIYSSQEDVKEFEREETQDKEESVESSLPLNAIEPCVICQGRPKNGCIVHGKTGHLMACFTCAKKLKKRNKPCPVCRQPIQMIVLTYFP
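Test system: stable mammalian line carrying autodegrading MDM2–luciferase fusion reporter; quantity: 2000 cells in each well; times: 4 h cell settling then 2 h compound exposure, 37 °C; detection: luminescence with SteadyLite reagent, 15 min at room temperature; evaluation: percent signal gain over controls, blank-subtracted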
APP 5'UTR act – activators of APP 5'UTR luciferase reporter, primary screen, SH-SY5Y cells; SH-SY5Y APP 5'UTR luciferase reporter, luminescence; zero percent = DMSO vehicle wells; activation, % at 2 µM; 190,000 compounds, 1% hits;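 active means activation above a set limit, based on mean plus 3 SD of controls, cut at about 140% in these data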
NF-kB neuron act – activators of NF-kB expression in neurons, primary screen, cell-based, HTS; human neuronal cells, NF-kB reporter expression; hits give high values; fold change at 12.5 µM; 190,000 compounds, 1.6% hits; in the data active means fold change above about 3.3
* marks the source's active call; other numbers are inactive results. Most compounds without a hit are left out; they make up all but 4.5% or so of the library.

`O=C(/C=C/c1cccs1)c1cc(Br)ccc1OC(=O)N1CCOCC1` gave STAT1 activator 104.7, AHR activator 52.9*, PERK inhibitor -1.1, MDM2 E3 inh -2.6, APP 5'UTR act 3.2 and NF-kB neuron act 1.
`O=[N+]([O-])c1ccc2[nH]c(O)c(N=NC(=S)Nc3cccnc3)c2c1` gave AHR activator 62.1* and PERK inhibitor 0.2.
`COc1ccc2[nH]c3c(NCCN(C(C)C)C(C)C)ncnc3c2c1` gave STAT1 activator 100.4, AHR activator 6.4, PERK inhibitor -1.3, MDM2 E3 inh -14.8, APP 5'UTR act 7.8 and NF-kB neuron act 0.94.
`COc1ccc(-c2cc3cc4c(cc3cn2)OCO4)cc1` gave AHR activator 38.9.
Screening C=CCN(CC=C)C(=S)NC(=O)c1ccc(-c2ccccc2)cc1 returned STAT1 activator 98.2, AHR activator 3.2, PERK inhibitor -0.8, MDM2 E3 inh 16.6, APP 5'UTR act 3.6 and NF-kB neuron act 0.98.
For Brc1ccccc1OCCOc1cccc2cccnc12 the results were STAT1 activator 119.2, AHR activator 9.9, PERK inhibitor -0.2, MDM2 E3 inh -7.2, APP 5'UTR act 0.3 and NF-kB neuron act 1.45.
COc1ccccc1OCCNC(=O)CNC(=O)c1ccc(C(C)(C)C)cc1 was read as AHR activator 4.2.
O=C1c2ccccc2C(=O)N1CCCCn1c(=O)oc2ccccc21 was read as STAT1 activator 102.4, AHR activator -0.8, PERK inhibitor 1.4, MDM2 E3 inh -4.2, APP 5'UTR act -5.3 and NF-kB neuron act 1.22.
COC(=O)c1ccc(COc2ccc(/C=N/N3CCN(C)CC3)cc2)cc1 was read as STAT1 activator 135.9*, AHR activator 17.8, PERK inhibitor 1.3, MDM2 E3 inh 1.9, APP 5'UTR act 54.9 and NF-kB neuron act 1.68.
`Cc1ccc(C)c2nc3sc(C(=O)N4CCOCC4)c(N)c3cc12` gave STAT1 activator 143.5*, AHR activator 20.3, PERK inhibitor 0.2, MDM2 E3 inh -5.5, APP 5'UTR act 64.0 and NF-kB neuron act 1.87.
`COc1ccc(N(C(=O)c2snc(C(N)=O)c2N)C(CC(C)C)C(=O)NCC2CCCO2)cc1` (stereo unspecified) gave AHR activator 0.4.
`O=C(CCC(=O)N1CCN(c2ccccn2)CC1)c1ccc(Cl)s1` gave AHR activator 9.8.
`Cc1ccc(SCC(=O)Nc2ccc(N3CCN(C)CC3)c(F)c2)cc1` gave STAT1 activator 133.2*, AHR activator 0.4, PERK inhibitor 0.1, MDM2 E3 inh -4.7, APP 5'UTR act 31.7 and NF-kB neuron act 2.42.
Screening CC(C)(C)C1CCc2c(sc(NC(=O)c3ccco3)c2C(N)=O)C1 (stereo unspecified) returned STAT1 activator 86.3, AHR activator 0.9, PERK inhibitor 0.7, MDM2 E3 inh 7.0, APP 5'UTR act 11.2 and NF-kB neuron act 0.88.
`Cc1ccsc1C(=O)OCc1nc2ccsc2c(=O)[nH]1` gave AHR activator 2.7.
CCOC(=O)c1noc(C)c1C(=O)Nc1nccs1 was read as STAT1 activator 91.9, AHR activator 1.9, PERK inhibitor -0.8, MDM2 E3 inh 4.0, APP 5'UTR act 7.1 and NF-kB neuron act 5.95*.
For COc1cc(NC(=O)c2cccnc2)c(OC)cc1NC(=O)c1ccc(Br)cc1 the results were AHR activator 43.3.
For Cc1ccccc1C(=O)Nc1ccnn1C1CCN(C(C)Cc2ccccc2F)CC1 (stereo unspecified) the results were AHR activator 3.6.
`O=C(Nc1ccc(Br)cn1)c1ccc2ccccc2c1` gave AHR activator 47.8*.
COc1ccc2cc(C(=O)C3CCCN(C(=O)c4cnn(C(C)C)c4)C3)ccc2c1 (stereo unspecified) was read as AHR activator 6.6.
For Cc1cccc2nc(CSc3nnc4ccccn34)cn12 the results were STAT1 activator 136.7*, AHR activator 5.7, PERK inhibitor -0.5, MDM2 E3 inh -16.1, APP 5'UTR act 94.2 and NF-kB neuron act 2.67.
Cc1cc(C)cc(OCc2ccc(C(=O)NN)o2)c1 was read as AHR activator 78.9*, PERK inhibitor 0.3 and MDM2 E3 inh -9.5.
`NC(=O)C1CCN(c2nc(-c3ccc(Br)cc3)cs2)CC1` gave STAT1 activator 130.6*, AHR activator 44.5, PERK inhibitor 0.5, MDM2 E3 inh 1.9, APP 5'UTR act 54.1 and NF-kB neuron act 1.76.
For c1ccc(OCc2nc3ccccc3s2)cc1 the results were STAT1 activator 141.2*, AHR activator 16.4, PERK inhibitor 0.5, MDM2 E3 inh -50.7, APP 5'UTR act 126.4 and NF-kB neuron act 4.26*.
COC(=O)c1ccc(N=Nc2c(C)[nH]n(-c3ccccc3)c2=O)cc1 was read as AHR activator 78.2*.
Screening CCOC(=O)Nc1nc2ccccc2s1 returned STAT1 activator 126.8, AHR activator 12.2, PERK inhibitor -0.1, MDM2 E3 inh -14.4, APP 5'UTR act 55.9 and NF-kB neuron act 3.47*.
COc1ccc(CC(=O)Nc2cccc(-c3nnc(-c4cccc(C)c4)o3)c2)cc1OC was read as STAT1 activator 92.0, AHR activator -5.1, PERK inhibitor -0.1, MDM2 E3 inh -25.8, APP 5'UTR act 67.9 and NF-kB neuron act 0.48.
For COc1ccccc1NC(=O)c1cc2ccccc2o1 the results were STAT1 activator 153.6*, AHR activator 74.0*, PERK inhibitor -0.2, APP 5'UTR act 45.8 and NF-kB neuron act 2.44.
Cc1c(C(=O)O)cccc1-c1ccc(/C=N/Nc2ccc(Br)cc2)o1 was read as STAT1 activator 115.7, AHR activator 134.2*, PERK inhibitor 0.9, MDM2 E3 inh 11.2, APP 5'UTR act 27.0 and NF-kB neuron act 1.49.
For Cc1cc(=O)n2nc(-c3ccc(C(F)(F)F)cc3)sc2n1 the results were STAT1 activator 129.3*, AHR activator -3.4, PERK inhibitor 0.5, MDM2 E3 inh -10.9, APP 5'UTR act -1.8 and NF-kB neuron act 1.4.
